Data taken from ChEMBL document CHEMBL1165943, “Design and synthesis of new anticancer pyrimidines with multiple-kinase inhibitory effect” (Bioorg Med Chem, 2010).
The source made the active and inactive calls. No cut-off for these calls is given here.

What was measured:
HOP-62 [1] = assay: Cytotoxicity against human HOP62 cells assessed as cell growth at 1 uM after 48 hrs by sulforhodamine B assay; assay type: functional; settings: HOP-62, 48 h, read-out: Activity
KM12 [2] = assay: Growth inhibition of human KM12 cells after 48 hrs by sulforhodamine B assay; assay type: functional, cell-based; settings: KM12, 48 h; for CC50: read-out: LC50 (the source's name)
Procedure, shortened: (§1)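 Cells grown in RPMI 1640 with 5% FBS and 2 mM L-glutamine, seeded at 5,000–40,000 cells/well according to doubling time. After 24 h, time-zero plates are TCA-fixed. Five concentrations (10-fold or ½log dilutions, DMSO stocks) are applied for 48 h at 37 °C, 5% CO₂. Cells are TCA-fixed, SRB-stained and read at 515 nm. IC₅₀ is taken from [(Ti−Tz)/(C−Tz)]×100 = 50.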

TK-10 = assay: Cytotoxicity against human TK10 cells assessed as cell growth at 1 uM after 48 hrs by sulforhodamine B assay; assay type: functional; settings: TK-10, 48 h, read-out: Activity
KM12 [3] = assay: Cytotoxicity against human KM12 cells assessed as cell growth at 0.001 uM after 48 hrs by sulforhodamine B assay; assay type: functional; settings: KM12, 48 h, read-out: Activity
SF-295 = assay: Cytotoxicity against human SF295 cells assessed as cell growth at 1 uM after 48 hrs by sulforhodamine B assay; assay type: functional; settings: SF-295, 48 h, read-out: Activity
SNB-75 = assay: Cytotoxicity against human SNB75 cells assessed as cell growth at 0.01 uM after 48 hrs by sulforhodamine B assay; assay type: functional; settings: SNB-75, 48 h, read-out: Activity
BT-549 = assay: Cytotoxicity against human BT549 cells assessed as cell growth at 0.001 uM after 48 hrs by sulforhodamine B assay; assay type: functional; settings: BT-549, 48 h, read-out: Activity
Procedure, shortened: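 Cells grown in RPMI 1640 with 5% FBS and 2 mM L-glutamine, seeded at 5,000–40,000 cells/well by doubling time. Time-zero plates TCA-fixed after 24 h. Five concentrations (10-fold or half-log dilutions from DMSO stock) added; 48 h at 37 °C, 5% CO2. Cold TCA fixation (final 10%, 60 min, 4 °C), 0.4% SRB stain, dye solubilized in 10 mM trizma base, A515.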

SK-OV-3 = assay: Cytotoxicity against human SKOV3 cells assessed as cell growth at 10 uM after 48 hrs by sulforhodamine B assay; assay type: functional; settings: SK-OV-3, 48 h, read-out: Activity
OVCAR-4 = assay: Cytotoxicity against human OVCAR4 cells assessed as cell growth at 1 uM after 48 hrs by sulforhodamine B assay; assay type: functional; settings: OVCAR-4, 48 h, read-out: Activity
UACC-257 [4] = assay: Growth inhibition of human UACC257 cells after 48 hrs by sulforhodamine B assay; assay type: functional, cell-based; settings: UACC-257, 48 h; for CC50: read-out: LC50 (the source's name); procedure, shortened: as §1
UACC-62 = assay: Cytotoxicity against human UACC62 cells assessed as cell growth at 1 uM after 48 hrs by sulforhodamine B assay; assay type: functional; settings: UACC-62, 48 h, read-out: Activity
HOP-62 [5] = assay: Growth inhibition of human HOP62 cells after 48 hrs by sulforhodamine B assay; assay type: functional, cell-based; settings: HOP-62, 48 h; for CC50: read-out: LC50 (the source's name); procedure, shortened: as §1
RXF 393 = assay: Growth inhibition of human RXF393 cells after 48 hrs by sulforhodamine B assay; assay type: functional, cell-based; procedure, shortened: as §1
HT-29 = assay: Cytotoxicity against human HT-29 cells assessed as cell growth at 1 uM after 48 hrs by sulforhodamine B assay; assay type: functional; settings: HT-29, 48 h, read-out: Activity
HOP-92 = assay: Growth inhibition of human HOP92 cells after 48 hrs by sulforhodamine B assay; assay type: functional, cell-based; procedure, shortened: as §1
SF-539 [6] = assay: Cytotoxicity against human SF539 cells assessed as cell growth at 100 nM after 48 hrs by sulforhodamine B assay; assay type: functional; settings: SF-539, 48 h, read-out: Activity
SF-539 [7] = assay: Cytotoxicity against human SF539 cells assessed as cell growth at 10 uM after 48 hrs by sulforhodamine B assay; assay type: functional; settings: SF-539, 48 h, read-out: Activity
UO-31 = assay: Growth inhibition of human UO31 cells after 48 hrs by sulforhodamine B assay; assay type: functional, cell-based; settings: UO-31, 48 h; for CC50: read-out: LC50 (the source's name); procedure, shortened: as §1
SW-620 = assay: Cytotoxicity against human SW620 cells assessed as cell growth at 0.001 uM after 48 hrs by sulforhodamine B assay; assay type: functional; settings: SW-620, 48 h, read-out: Activity
OVCAR-3 = assay: Cytotoxicity against human OVCAR-3 cells assessed as cell growth at 1 uM after 48 hrs by sulforhodamine B assay; assay type: functional; settings: OVCAR-3, 48 h, read-out: Activity
OVCAR-5 = assay: Cytotoxicity against human OVCAR5 cells assessed as cell growth at 100 nM after 48 hrs by sulforhodamine B assay; assay type: functional; settings: OVCAR-5, 48 h, read-out: Activity
HCT-116 = assay: Cytotoxicity against human HCT116 cells assessed as cell growth at 100 nM after 48 hrs by sulforhodamine B assay; assay type: functional; settings: HCT-116, 48 h, read-out: Activity
K562 = assay: Cytotoxicity against human K562 cells assessed as cell growth at 10 uM after 48 hrs by sulforhodamine B assay; assay type: functional; settings: K562, 48 h, read-out: Activity
HL-60(TB) = assay: Cytotoxicity against human HL-60(TB) cells assessed as cell growth at 1 uM after 48 hrs by sulforhodamine B assay; assay type: functional; settings: HL-60, 48 h, read-out: Activity
Procedure, shortened: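 Five-concentration HL-60(TB) test in RPMI 1640 with 5% FBS and 2 mM L-glutamine. Cells are plated at 5,000–40,000/well and a TCA-fixed time-zero plate is read at drug addition after 24 h. Drug is dissolved in DMSO and given as five 10-fold or ½log dilutions for 48 h at 37 °C, 5% CO2. Settled cells are fixed with TCA, stained with SRB and read at 515 nm.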

MDA-MB-435 = assay: Cytotoxicity against human MDA-MB-435 cells assessed as cell growth at 0.001 uM after 48 hrs by sulforhodamine B assay; assay type: functional; settings: MDA-MB-435, 48 h, read-out: Activity
HCT-15 = assay: Cytotoxicity against human HCT15 cells assessed as cell growth at 0.001 uM after 48 hrs by sulforhodamine B assay; assay type: functional; settings: HCT-15, 48 h, read-out: Activity
[8] = Cytotoxicity against human Hs 578T cells assessed as cell growth at 1 uM after 48 hrs by sulforhodamine B assay; assay type: functional; settings: read-out: Activity
UACC-257 [9] = assay: Cytotoxicity against human UACC257 cells assessed as cell growth at 0.001 uM after 48 hrs by sulforhodamine B assay; assay type: functional; settings: UACC-257, 48 h, read-out: Activity
KM12 [10] = assay: Cytotoxicity against human KM12 cells assessed as cell growth at 100 nM after 48 hrs by sulforhodamine B assay; assay type: functional; settings: KM12, 48 h, read-out: Activity

Compound: CC(=O)c1ccccc1-c1ccc(-c2ccnc(NC(=O)Nc3cc(N4CCOCC4)cc(C(F)(F)F)c3)n2)cn1
- growth at 1 µM (HOP-62 [1]): 21%
- GI50 (KM12 [2]): > 100 µM
- IC50 (KM12 [2]): > 100 µM
- TGI (KM12 [2]): > 100 µM
- CC50 (KM12 [2]): > 100 µM
- growth at 1 µM (TK-10): 32%
- growth at 0.001 µM (KM12 [3]): 103%
- growth at 1 µM (SF-295): 48%
- growth at 0.01 µM (SNB-75): 100%
- growth at 0.001 µM (BT-549): 101%
- growth at 10 µM (SK-OV-3): 41%
- growth at 1 µM (OVCAR-4): 48%
- GI50 (UACC-257 [4]): 15.9 µM
- IC50 (UACC-257 [4]): > 100 µM
- TGI (UACC-257 [4]): > 100 µM
- CC50 (UACC-257 [4]): > 100 µM
- growth at 1 µM (UACC-62): 73%
- GI50 (HOP-62 [5]): > 100 µM
- IC50 (HOP-62 [5]): 4.29 µM
- TGI (HOP-62 [5]): > 100 µM
- CC50 (HOP-62 [5]): > 100 µM
- LC50 (RXF 393): inactive
- GI50 (RXF 393; Homo sapiens, RXF 393, 48 h): > 100 µM
- TGI (RXF 393; Homo sapiens, RXF 393, 48 h): 3.5 µM
- IC50 (RXF 393; Homo sapiens, RXF 393, 48 h, read-out: IC50): 1.27 µM
- growth at 1 µM (HT-29): 76%
- TGI (HOP-92): inactive
- GI50 (HOP-92; Homo sapiens, HOP-92, 48 h): 4.29 µM
- IC50 (HOP-92; Homo sapiens, HOP-92, 48 h, read-out: IC50): 2.95 µM
- CC50 (HOP-92; Homo sapiens, HOP-92, 48 h, read-out: LC50 (the source's name)): > 100 µM
- growth at 0.1 µM (SF-539 [6]): 88%
- growth at 10 µM (SF-539 [7]): 56%
- GI50 (UO-31): > 5.46 µM
- IC50 (UO-31): > 100 µM
- TGI (UO-31): > 100 µM
- CC50 (UO-31): > 100 µM
- growth at 0.001 µM (SW-620): 98%
- growth at 1 µM (OVCAR-3): 70%
- growth at 0.1 µM (OVCAR-5): 91%
- growth at 0.1 µM (HCT-116): 86%
- growth at 10 µM (K562): 103%
- growth at 1 µM (HL-60(TB)): 88%
- growth at 0.001 µM (MDA-MB-435): 98%
- growth at 0.001 µM (HCT-15): 98%
- growth at 1 µM [8]: 22%
- growth at 0.001 µM (UACC-257 [9]): 89%
- growth at 0.1 µM (KM12 [10]): 89%

Compound: CC(=O)Nc1cccc(-c2ccc(-c3ccnc(NC(=O)Nc4cc(C(F)(F)F)cc(C(F)(F)F)c4)n3)cn2)c1.Cl
- growth at 1 µM (HOP-62 [1]): 27%
- GI50 (KM12 [2]): 2.59 µM
- IC50 (KM12 [2]): 2.59 µM
- TGI (KM12 [2]): 8.01 µM
- CC50 (KM12 [2]): 27.9 µM
- growth at 1 µM (TK-10): 80%
- growth at 0.001 µM (KM12 [3]): 99%
- growth at 1 µM (SF-295): -15%
- growth at 0.01 µM (SNB-75): 71%
- growth at 0.001 µM (BT-549): 100%
- growth at 10 µM (SK-OV-3): -63%
- growth at 1 µM (OVCAR-4): 4%
- GI50 (UACC-257 [4]): 1.69 µM
- IC50 (UACC-257 [4]): 1.69 µM
- TGI (UACC-257 [4]): 4.32 µM
- CC50 (UACC-257 [4]): 13.2 µM
- growth at 1 µM (UACC-62): 12%
- GI50 (HOP-62 [5]): 4.88 µM
- IC50 (HOP-62 [5]): 4.88 µM
- TGI (HOP-62 [5]): 26.8 µM
- CC50 (HOP-62 [5]): > 100 µM
- LC50 (RXF 393): inactive
- TGI (RXF 393): inactive
- IC50 (RXF 393; rxf 393): Not Active
- growth at 1 µM (HT-29): -6%
- LC50 (HOP-92): inactive
- TGI (HOP-92): inactive
- IC50 (HOP-92; hop-92): Not Active
- growth at 0.1 µM (SF-539 [6]): 86%
- growth at 10 µM (SF-539 [7]): -98%
- GI50 (UO-31): 5.51 µM
- IC50 (UO-31): 5.51 µM
- TGI (UO-31): 23.2 µM
- CC50 (UO-31): 61.7 µM
- growth at 0.001 µM (SW-620): 95%
- growth at 1 µM (OVCAR-3): -52%
- growth at 0.1 µM (OVCAR-5): 97%
- growth at 0.1 µM (HCT-116): 72%
- growth at 10 µM (K562): 19%
- growth at 1 µM (HL-60(TB)): 28%
- growth at 0.001 µM (MDA-MB-435): 97%
- growth at 0.001 µM (HCT-15): 96%
- growth at 1 µM [8]: 43%
- growth at 0.001 µM (UACC-257 [9]): 94%
- growth at 0.1 µM (KM12 [10]): 92%
